Data set [1] concerns SH-SY5Y. Briefly: Neuroprotective activity against amyloid beta (1 to 42)-induced neurotoxicity in human SH-SY5Y cells assessed as increase in cell viability at 50 uM incubated for 24 hrs by MTT assay. Type of data set: functional. In a few lines: (§1)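 Differentiated SH-SY5Y cells co-treated 24 h with compound (0.1–100 μM) and Aβ1-42 (20 μM). Vehicle 0.1% DMSO; 1% Triton X positive control. MTT added for 3 h at 37 °C, formazan dissolved in DMSO, absorbance read at 570 nm. Mean ± SD from at least six independent experiments.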
On the technique in general: Tetrazolium dyes change colour on reduction, which living cells bring about.

For data set [2], the system named is SH-SY5Y. Briefly: Neuroprotective activity against amyloid beta (1 to 42)-induced Alzheimer's disease model in human SH-SY5Y cells assessed as decrease in AChE activity at 25 uM incubated for 24 hrs by Colorimetric assay. In kind it is functional. Further details: scale not given: the % may be the effect or the level left. In a few lines: (§2)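 SH-SY5Y cells grown in DMEM:F12 with 10% FBS, differentiated with retinoic acid for 5 days, then serum-free medium with 10 μM retinoic acid plus 25 ng/mL BDNF, used within 10 days. Co-treated with 20 μM Aβ1-42 for 24 h; DMSO ≤0.1% vehicle. Cells lysed 15 min at room temperature, centrifuged; AChE measured in supernatant by colorimetric kit at 410 nm.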

For data set [3], the system named is SH-SY5Y. Briefly: Neuroprotective activity against amyloid beta (1 to 42)-induced neurotoxicity in human SH-SY5Y cells assessed as increase in cell viability at 25 uM incubated for 24 hrs by MTT assay. In kind it is functional. An outline of the steps: as §1
The subject of data set [4] is SH-SY5Y. Briefly: Neuroprotective activity against amyloid beta (1 to 42)-induced neurotoxicity in human SH-SY5Y cells assessed as increase in cell viability at 0.1 to 100 uM incubated for 24 hrs by MTT assay. In kind it is functional, cell-based. To be noted: dose 0.1-100 µM. An outline of the steps:
as §1

Data set [5] deals with SH-SY5Y. Briefly: Neuroprotective activity against amyloid beta (1 to 42)-induced neurotoxicity in human SH-SY5Y cells assessed as increase in cell viability at 100 uM incubated for 24 hrs by MTT assay. In kind it is functional. An outline of the steps: as §1
The test system of data set [6] is SH-SY5Y. Briefly: Neuroprotective activity against amyloid beta (1 to 42)-induced neurotoxicity in human SH-SY5Y cells assessed as increase in cell viability at 25 uM incubated for 24 hrs by LDH release assay. Type of data set: functional. In a few lines:
(§3)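 Differentiated SH-SY5Y cells exposed 24 h to compound with Aβ1-42 (20 μM). Supernatant mixed 1:1 with LDH reaction mixture and held 30 min at room temperature. Lactate-to-pyruvate conversion with NAD+ reduction read as absorbance at 490 nm. Mean ± SD, at least six independent experiments.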
A general note: LDH in the medium is a marker of cell lysis.

The subject of data set [7] is SH-SY5Y. Briefly: Neuroprotective activity against amyloid beta (1 to 42)-induced neurotoxicity in human SH-SY5Y cells assessed as increase in cell viability at 50 uM incubated for 24 hrs by LDH release assay. Type of data set: functional. In a few lines:
as §3

The test system of data set [8] is SH-SY5Y. Briefly: Neuroprotective activity against amyloid beta (1 to 42)-induced neurotoxicity in human SH-SY5Y cells assessed as increase in cell viability at 100 uM incubated for 24 hrs by LDH release assay. In kind it is functional. In a few lines:
as §3

Data set [9] relates to SH-SY5Y. Briefly: Neuroprotective activity against amyloid beta (1 to 42)-induced Alzheimer's disease model in human SH-SY5Y cells assessed as decrease in AChE activity at 50 uM incubated for 24 hrs by Colorimetric assay. In kind it is functional. On the set-up: scale not given: the % may be the effect or the level left. An outline of the steps: as §2
Data set [10] has as its system SH-SY5Y. Briefly: Antioxidant activity against amyloid beta (1 to 42)-induced Alzheimer's disease model in human SH-SY5Y cells assessed as increase of TAC level at 25 uM by ABTS assay. In kind it is functional, cell-based. An outline of the steps:
(§4)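 Differentiated SH-SY5Y cells: grown in DMEM:F12 with 10% FBS, then 10 μg/mL retinoic acid for 5 days, then serum-free medium with 10 μM retinoic acid and 25 ng/mL BDNF. Co-exposed 24 h to Aβ1-42 (20 μM) plus compound. Vehicle 0.1% DMSO. Automated kits on culture samples. TAC: ABTS decolorization at 660 nm, Trolox calibration. TOS: ferrous-to-ferric chelator oxidation, H2O2 calibration, µM H2O2 equivalent/L. n = 6.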

The subject of data set [11] is SH-SY5Y. Briefly: Antioxidant activity against amyloid beta (1 to 42)-induced Alzheimer's disease model in human SH-SY5Y cells assessed as decrease of TOS level at 25 uM. In kind it is functional, cell-based. An outline of the steps: as §4
Data set [12] has as its system SH-SY5Y. Briefly: Antioxidant activity against amyloid beta (1 to 42)-induced Alzheimer's disease model in human SH-SY5Y cells assessed as increase of TAC level at 50 uM by ABTS assay. Type of data set: functional, cell-based. An outline of the steps: as §4
In data set [13] the test system is SH-SY5Y. Briefly: Antioxidant activity against amyloid beta (1 to 42)-induced Alzheimer's disease model in human SH-SY5Y cells assessed as decrease of TOS level at 50 uM. In kind it is functional, cell-based. In a few lines: as §4
The subject of data set [14] is SH-SY5Y. Briefly: Neuroprotective activity against amyloid beta (1 to 42)-induced Alzheimer's disease model in human SH-SY5Y cells assessed as protection against amyloid beta (1 to 42)-induced nuclear integrity damage at 25 uM incubated for 24 hrs by Hoechst 33258 staining fluorescence microscopy. In kind it is functional, cell-based. In a few lines: (§5)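 RA/BDNF-differentiated SH-SY5Y cells incubated 24 h with Aβ1-42 (20 μM) alone or with test agent at 25 or 50 μM. Fixed in 4% paraformaldehyde in PBS, 30 min at 4 °C. Stained with 1 mM Hoechst 33258 for 5 min at room temperature. Nuclear morphology examined by fluorescence microscopy.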

The test system of data set [15] is SH-SY5Y. Briefly: Neuroprotective activity against amyloid beta (1 to 42)-induced Alzheimer's disease model in human SH-SY5Y cells assessed as protection against amyloid beta (1 to 42)-induced nuclear integrity damage at 50 uM incubated for 24 hrs by Hoechst 33258 staining fluorescence microscopy. Type of data set: functional, cell-based. In a few lines: as §5

The test system of data set [16] is SH-SY5Y. Briefly: Neuroprotective activity against amyloid beta (1 to 42)-induced Alzheimer's disease model in human SH-SY5Y cells assessed as inhibition of apoptosis at 25 uM incubated for 24 hrs by Hoechst 33258 staining fluorescence microscopy. In kind it is functional, cell-based. An outline of the steps:
as §5

Data set [17] has as its system SH-SY5Y. Briefly: Neuroprotective activity against amyloid beta (1 to 42)-induced Alzheimer's disease model in human SH-SY5Y cells assessed as inhibition of apoptosis at 50 uM incubated for 24 hrs by Hoechst 33258 staining fluorescence microscopy. In kind it is functional, cell-based. An outline of the steps:
as §5

Data set [18] concerns SH-SY5Y. Briefly: Neuroprotective activity against amyloid beta (1 to 42)-induced Alzheimer's disease model in human SH-SY5Y cells assessed as reduction in necrosis rate at 25 to 50 uM incubated for 24 hrs by Annexin V-FITC/propidium iodide staining flow cytometry. Type of data set: functional, cell-based. To be noted: dose 25-50 µM, DDE = dose-dependent effect. In a few lines:
(§6)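 Differentiated SH-SY5Y cells given 24 h Aβ1-42 (20 μM) with or without compound. 5 x 10^4 cells pelleted and resuspended in 1X binding buffer. Annexin V-FITC and PI added, 5 min in the dark, then fixed in 4% paraformaldehyde. Flow cytometry sorted cells into viable, early apoptotic, late apoptotic/necrotic and necrotic fractions.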
For orientation: A flow cytometer gives signals particle by particle.

For data set [19], the system named is SH-SY5Y. Briefly: Neuroprotective activity against amyloid beta (1 to 42)-induced Alzheimer's disease model in human SH-SY5Y cells assessed as reduction in necrosis rate incubated for 24 hrs by Annexin V-FITC/propidium iodide staining flow cytometry. In kind it is functional. On the set-up: scale not given: the % may be the effect or the level left. In a few lines:
as §6

The nature of data set [20]: Genotoxicity in human blood assessed as frequency of sister chromatid exchange at 0.1 to 100 uM by BrdU/Giemsa staining based fluorescence assay. To be noted: dose 0.1-100 µM. In kind it is toxicity, tissue-based. An outline of the steps:
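Human peripheral blood cultured in PB-MAX karyotyping medium with phytohemagglutinin; compounds added just before incubation. BrdU added; demecolcine at 70 h 30 min. Then 0.075 M KCl hypotonic treatment, methanol/acetic acid (3:1) fixation, slides aged 3 days, fluorescence plus Giemsa staining. 25 second-division metaphases (42–46 chromosomes) scored per condition; result given as SCEs/cell.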

The nature of data set [21]: Induction of DNA damage in human blood assessed as increase in 8-OH-dG level at 0.1 to 100 uM incubated for 24 hrs. In kind it is toxicity, tissue-based. To be noted: dose 0.1-100 µM. In a few lines:
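Heparinized human peripheral blood cultured with phytohemagglutinin in PB-MAX medium, with compounds added at culture start. 8-OH-dG measured by competitive ELISA (8-OH-dG–AChE conjugate competing for monoclonal antibody). Detects free and DNA-incorporated 8-OH-dG. Read at 405–420 nm.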

In ChEMBL document CHEMBL5107942, “Boron-based hybrids as novel scaffolds for the development of drugs with neuroprotective properties” (RSC Med Chem, 2021) one finds Activity data, which are given here for three molecules.

Activity calls are given as the source filed them. No cut-off for these calls is given here.

For `CC12CC3CC(C)(C1)CC(N)(C3)C2` [MEMANTINE], the Activity came to 19.38% with SH-SY5Y [1]; 14.57% in the data set on SH-SY5Y [2]; 17.27% with SH-SY5Y [3]; 17.08% with SH-SY5Y [5]; 56.81% with SH-SY5Y [6]; 59.15% with SH-SY5Y [7]. Further, the Activity was 57.28% with SH-SY5Y [8]; 19.47% with SH-SY5Y [9]; “Dde” in the data set with SH-SY5Y [18]; 61.67% in the data set with SH-SY5Y [19]; “Non-Toxic” in data set [20]; “Non-Toxic” in [21]. Also, the outcome in the data set on SH-SY5Y [4], in the data set with SH-SY5Y [10], with SH-SY5Y [11], in the data set with SH-SY5Y [12], in the data set with SH-SY5Y [13] and in the data set with SH-SY5Y [14] was Active. The result in the data set with SH-SY5Y [15], in the data set with SH-SY5Y [16] and with SH-SY5Y [17] was Active.

`CC1(C)C2CC3OB(CNC(=O)CCCC[C@H]4CCSS4)O[C@]3(C)C1C2` (stereo partly drawn): the Activity is given as 29.94% with SH-SY5Y [1]; 18.77% in the data set with SH-SY5Y [2]; 25.14% in the data set on SH-SY5Y [3]; 32.92% in the data set with SH-SY5Y [5]; 62.91% in the data set on SH-SY5Y [6]; 67.37% with SH-SY5Y [7]. Besides, the Activity with SH-SY5Y [8] is 70.65%; in the data set on SH-SY5Y [9] it was 22.96%; in the data set with SH-SY5Y [18], “Dde”; in the data set with SH-SY5Y [19] it was 68.38%; in data set [20] it was “Non-Toxic”; in [21], “Non-Toxic”. For the same molecule, the outcome in the data set on SH-SY5Y [4], in the data set on SH-SY5Y [10], in the data set on SH-SY5Y [11], with SH-SY5Y [12], in the data set with SH-SY5Y [13] and with SH-SY5Y [14] was Active. The outcome in the data set with SH-SY5Y [15], with SH-SY5Y [16] and in the data set on SH-SY5Y [17] was Active.

Regarding `O=C(O)CCCCC1CCSS1` (stereo not drawn) [LIPOIC ACID, ALPHA], the Activity in the data set on SH-SY5Y [1] stood at 19.01%; in the data set with SH-SY5Y [2], 13.17%; with SH-SY5Y [3], 14.78%; in the data set on SH-SY5Y [5], 20.73%; in the data set on SH-SY5Y [6], 53.05%; in the data set with SH-SY5Y [7], 58.68%. The Activity was 59.86% with SH-SY5Y [8]; 16.66% in the data set with SH-SY5Y [9]; “Dde” in the data set with SH-SY5Y [18]; 65.97% in the data set with SH-SY5Y [19]; “Non-Toxic” in data set [20]; “Non-Toxic” in data set [21]. The result in the data set on SH-SY5Y [4], in the data set with SH-SY5Y [10], in the data set on SH-SY5Y [11], in the data set with SH-SY5Y [12], in the data set on SH-SY5Y [13] and in the data set on SH-SY5Y [14] was Active. In addition, the result with SH-SY5Y [15], with SH-SY5Y [16] and in the data set on SH-SY5Y [17] was Active.
